proCasp3 act: activators of human procaspase-3 D3A mutant, primary screen, biochemical, absorbance, PC-3 D3A mutant, single concentration; Caspase-3 (Homo sapiens), P42574; recombinant procaspase-3 D3A, Ac-DEVD-pNA absorbance 405 nm; activation, % at 8.5 µM; 330,000 compounds, 0.11% hits; AID 463141, 2010;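 active = activation above the mean of all tested compounds plus 3 SD, cut at about 21% in these data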
Target sequence (P42574 whole entry D9A/D28A/D175A): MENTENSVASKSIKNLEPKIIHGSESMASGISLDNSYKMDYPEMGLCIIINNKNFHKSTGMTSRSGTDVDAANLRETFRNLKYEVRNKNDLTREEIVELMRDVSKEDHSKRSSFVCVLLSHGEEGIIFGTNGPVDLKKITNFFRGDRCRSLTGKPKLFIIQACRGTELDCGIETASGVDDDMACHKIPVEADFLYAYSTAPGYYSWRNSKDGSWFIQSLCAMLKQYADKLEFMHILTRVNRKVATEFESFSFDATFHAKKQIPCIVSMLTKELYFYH
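System: Procaspase-3 D3A mutant. Medium: Zinc-free 300 mM NaCl, 50 mM HEPES, 0.01% Triton X-100. Schedule: 1 h preincubation plus 2 h reaction at 25 °C. Measured by: 405 nm absorbance of p-nitroaniline, reads at 0 and 120 min. Read-out: percent activation relative to control range.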
proCasp7 act: procaspase-7 activators, primary screen, counter-screen for procaspase-3 activator project, biochemical, absorbance, HTS, human. Caspase-7 (Homo sapiens), P55210. AID 463210, 2010. recombinant procaspase-7, Ac-DEVD-pNA absorbance 405 nm; D23A/D198A/D206A triple mutant, cannot self-cleave; scale: DMSO 0, 5 µM enzyme 100. 330,000 compounds, 0.093% hits. activation, % at 8.5 µM;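 active = percent activation above the screen-wide mean plus 3 SD, cut at about 25% in these data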
Target sequence (P55210 whole entry D23A/D198A/D206A): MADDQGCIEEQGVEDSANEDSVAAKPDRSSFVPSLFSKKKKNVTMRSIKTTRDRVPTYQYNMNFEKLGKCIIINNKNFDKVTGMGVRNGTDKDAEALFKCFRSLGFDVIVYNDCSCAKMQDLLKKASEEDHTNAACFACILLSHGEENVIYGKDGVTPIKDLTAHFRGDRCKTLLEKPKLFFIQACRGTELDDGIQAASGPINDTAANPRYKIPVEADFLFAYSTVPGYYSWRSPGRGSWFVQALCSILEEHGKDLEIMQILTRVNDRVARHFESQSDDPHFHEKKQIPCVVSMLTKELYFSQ
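Detection: p-Nitroaniline absorbance at 405 nm, read at 0 and 120 min; system: Uncleavable procaspase-7 mutant enzyme; evaluation: % activation from two-timepoint absorbance difference, scaled to controls; times: 1 h enzyme–compound preincubation and 2 h substrate reaction, both 25 °C; buffer or medium: Zinc-free HEPES pH 7.4 with 300 mM NaCl, 0.01% Triton X-100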
aDG glyco up: activators of alpha-DG glycosylation, primary screen, uHTS, Pro5-aDG cells, AlphaScreen; alpha-DG glycosylation AlphaScreen (IIH6); 0% Pro5, 100% B10-LARGE cell signal; activation, % at 10 µM; 360,000 compounds, 0.22% hits; AID 624168, 2012;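 active = activation of at least 8% versus controls, or a plate z-score of at least 8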;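 also: Pro5 are CHO cells carrying HIG-tagged alpha-DG that lacks glycosylation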
NR3A LBD binder: binders of NR3A ligand-binding domain, primary screen, biophysical, differential scanning fluorimetry, uHTS | Glutamate receptor ionotropic, NMDA 3A (GRIN3A) ligand-binding domain | NR3A LBD differential scanning fluorimetry, Tm shift; 0% = protein alone, 100% = glycine-bound protein | Tm shift relative to glycine control, % at 25 µM | 340,000 compounds, 2.5% hits | AID 1259313, 2017;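 active = melting temperature shift of at least 10% of the positive control shift, at one fixed dose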
MPTP inh: mitochondrial permeability transition pore inhibitors, primary screen, biochemical, isolated mouse mitochondria, absorbance; Ca2+ swelling absorbance, 30 min; inhibition, % at 10 µM; 360,000 compounds, 1.4% hits;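 active = inhibition of 50% or more, scaled per plate between neutral and stimulator controls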
Rh123 counter: fluorescence retest of MPTP screen hits in isolated mitochondria, single concentration | shares compounds with MPTP inh | membrane potential, Rhodamine 123 fluorescence | inhibition, % at 10 µM | 5,000 compounds, 78% hits | AID 624504, 2012; in the data active = inhibition above about 22%
MPTP swell DR: mitochondrial permeability transition pore inhibitors, dose response, biochemical, absorbance, uHTS hits | shares compounds with MPTP inh | isolated mitochondria swelling | IC50, µM | 780 compounds, 58% hits | AID 651561, 2012; in the data active = IC50 below about 20 µM
MPTP cs DR: fluorescent counter-screen in isolated mitochondria, dose response, counter-screen for MPTP inhibitor project, biochemical, fluorescence, uHTS hits | isolated mitochondria counterscreen, fluorescence read-out | shares compounds with MPTP inh | IC50, µM | 780 compounds, 49% hits | AID 651564, 2012; in the data active = IC50 below about 80 µM
Each line names hits and unclear results; the compound was inactive in the other large screens (follow-up assays come after a bar, where shown). In the library only some 3.7% were active in any assay of this set; here they are far more common.

CN(C)CCCNC(=O)CCc1nc2ccccc2c(=O)[nH]1	MPTP inh 74 | Rh123 counter inactive | MPTP swell DR inactive | MPTP cs DR inactive
O=S1(=O)C[C@H](N2CCCC2)[C@@H](COCc2ccccc2)N1	none (no result: proCasp3 act, proCasp7 act, NR3A LBD binder)
COc1ccc(NS(=O)(=O)c2cccc(NC(=O)CCS(=O)(=O)c3ccccc3)c2)cc1	MPTP inh 55 | Rh123 counter inactive | MPTP swell DR inactive | MPTP cs DR 57
COC(=O)[C@]1(C)N[C@H](CN(C)C(=O)Nc2ccc(F)cc2)[C@@H]2C(=O)N(C)C(=O)[C@@H]21	none
Cn1c(-c2ccc(C#N)cc2)c(C#Cc2ccccc2)c2ccccc21	none (no result: proCasp3 act, proCasp7 act)
CCNC(=O)C1(C)CCCN(C(=O)C2(c3ccc(Cl)cc3)CCCC2)C1 (configuration not stated)	none (no result: proCasp3 act, proCasp7 act, NR3A LBD binder)
CCOC(=O)[C@@H]1[C@H]2COc3ccccc3[C@@H]2N2C(=O)N(c3cccc(Cl)c3)C(=O)[C@@]12C	MPTP inh 88.2 | Rh123 counter 100.2
O=C(CSc1nncs1)Nc1ccc(Cl)cc1C(F)(F)F	none
C=CCNc1ncnc2c1ncn2[C@H]1CN(Cc2ccc(-c3ccccc3)cc2)C[C@@H](CO)O1	none (no result: proCasp3 act, proCasp7 act, NR3A LBD binder)
CCCCOc1ccc(CSCCN=C(N)N)cc1	MPTP inh 72 (no result: proCasp3 act, proCasp7 act) | Rh123 counter inactive | MPTP swell DR 4.3 | MPTP cs DR 24
COc1ccc(NC(=O)Nc2ccc(O)c3ccccc23)cc1	none (no result: aDG glyco up, MPTP inh)
O=C(Nc1ccc(-n2ccc(C(F)(F)F)n2)cc1)Nc1cccc(Cl)c1	MPTP inh 75.4 (no result: NR3A LBD binder) | Rh123 counter 65.4
CC12CCC(O)CC1=CCC1C2CCC2(C)C(c3ccn[nH]3)CCC12 (configuration not stated)	MPTP inh 57 (no result: proCasp3 act, proCasp7 act) | Rh123 counter 88
O=C(Nc1cccc(C(F)(F)F)c1)C(Sc1ncnc2ccccc12)c1ccccc1 (configuration not stated)	NR3A LBD binder 17.5, MPTP inh 60.2 | Rh123 counter 68.1
O=C(Nc1ccccc1)Nc1ccc2ccccc2c1	NR3A LBD binder 25.8, MPTP inh 87.0 | Rh123 counter 83.2
COc1ccc(S(=O)(=O)N(C)[C@H]2C[C@H]3c4cc(Oc5ccccc5C)ccc4CCN3C(=O)[C@H]2[C@H](C)O)cc1	none (no result: proCasp3 act, proCasp7 act, NR3A LBD binder)
O=C(Nc1ccc(F)cc1)Nc1ccccc1NS(=O)(=O)c1cccs1	NR3A LBD binder 30, MPTP inh 81 | Rh123 counter 86
CCCCNC(=O)C1(C)CCN1C(=O)c1ccc2sccc2c1 (configuration not stated)	none (no result: proCasp3 act, proCasp7 act, NR3A LBD binder)
COc1ccc(NC(=O)Nc2ccc(F)c(Cl)c2)cc1	NR3A LBD binder 31, MPTP inh 87 | Rh123 counter 85
CCOC(=O)c1[nH]c2ccc(F)cc2c1NC(=O)c1ccccc1C(=O)O	none (no result: proCasp3 act, proCasp7 act)
COc1ccc(-c2csc(NC(=S)NC(=O)c3ccco3)n2)cc1	none
Cc1ccc(C2=NN(C(=O)C3CCCO3)C(c3ccco3)C2)cc1 (configuration not stated)	none
Cc1cn(C2CCCCC2)c(=O)n(-c2ccccc2)c1=O	none (no result: proCasp3 act, proCasp7 act)
COc1ccc(/C=C2/SC(=O)NC2=O)cc1	none
CCOC1CCCc2oc(-c3ccc(N(C)C)cc3)c(C(=O)OC)c21 (configuration not stated)	none (no result: proCasp3 act, proCasp7 act, NR3A LBD binder)
N/C(=N\NS(=O)(=O)c1cc(C(F)(F)F)cc(C(F)(F)F)c1)c1ccccn1	none
NC(=S)NN=C1CSSC1	none (no result: proCasp3 act, proCasp7 act, NR3A LBD binder)
COC(/C(=N/O)c1ccc(Cl)cc1)c1ccccc1 (configuration not stated)	MPTP inh 68 | Rh123 counter 76
c1ccc(-c2cc(-c3nc4ccccc4[nH]3)c3ccccc3n2)cc1	NR3A LBD binder 22, MPTP inh 98 | Rh123 counter 83
Cc1nc(Cl)c(C(=O)NC(=O)Nc2cccc(C(F)(F)F)c2)c(C)c1[N+](=O)[O-]	MPTP inh 97.3 | Rh123 counter 89.5
COC1Cc2ccccc2N(C(N)=O)c2ccccc21 (configuration not stated)	none
O=C(Nc1ccc(F)c(S(=O)(=O)N2CCOCC2)c1)C1CCCCC1	none
CCOC(=O)C1=CCN(S(=O)(=O)c2ccccc2C)C1c1cccc(Br)c1 (configuration not stated)	none (no result: proCasp3 act, proCasp7 act, NR3A LBD binder)
O=C(CN(C(=O)c1ccc(Cl)cc1)C1CCCCC1)Nc1ccc(Cl)c([N+](=O)[O-])c1	MPTP inh 64 | Rh123 counter 86
CCN=c1scc(-c2ccccc2)n1/N=C/c1ccccn1	MPTP inh 66 | Rh123 counter 46
CCOC(=O)[C@]12CCCC=C1N(Cc1ccco1)C(=O)[C@H](CC(=O)NCC13CC4CC(CC(C4)C1)C3)C2	none (no result: proCasp3 act, proCasp7 act, NR3A LBD binder)
O=C(Cc1ccc(Cl)cc1)Nc1ccc(-c2cc3ccccc3oc2=O)c(Cl)c1	NR3A LBD binder 19, MPTP inh 64 | Rh123 counter 71
O=C(N/N=C/c1ccc(-c2ccc([N+](=O)[O-])cc2)o1)[C@H]1C[C@@H]1c1ccccc1	none
CN1C(=O)CSc2ccc(NC(=O)NCCC3=CCCCC3)cc21	MPTP inh 75 | Rh123 counter 78
O=C(Nc1cc(C(F)(F)F)cc(C(F)(F)F)c1)c1ccc(Cn2cc(C(F)(F)F)ccc2=O)cc1	MPTP inh 72 | Rh123 counter 25
O=C(Nc1cccc(F)c1)c1c(F)c(F)c(F)c(F)c1F	MPTP inh 65.1 | Rh123 counter 80.8
O=C(CSc1nnc(Cn2nnc3ccccc32)o1)Nc1cccc(Cl)c1	none

Screening results from PubChem BioAssay.
